# Assay results as given in PubChem BioAssay.
# Where “and” joins values, the source holds several entries; their conditions need not be identical. Equal entries are not always repeated. Calls of active or inactive are those of the source. Unless noted, no rule for the calls is given here.
# Legend:
# [1] = molecular target: Pantothenate synthetase (Mycobacterium tuberculosis (strain ATCC 25618 / H37Rv)) (UniProt P9WIL5); experiment: Coupled enzyme confirmation of inhibitors against recombinant Mtb PanC (AID 375); details: coupled enzyme assay; at 10 µM, stronger effect = higher value;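 also: 0% = full reaction with vehicle and 100% = no enzyme background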
# [2] = Her2 expression decrease, cell viability multiplex – SKBR3 breast tumor cells, AlphaScreen, ATP viability, primary screen (AID 461;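 active = Her2 level under about 52% in both replicate screens, with viability over 70% of control, limit read from the data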;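 as to Her2 level: lower value means less Her2 protein in the cells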;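 as to viability: percent of carrier control wells set as 100% viability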); details: SKBR3 Her2 protein level, 18-24 h, measured here: SKBR3 viability, ATP luminescence, at 10 µM
# [3] = molecular target: Receptor tyrosine-protein kinase erbB-2 (Homo sapiens) (UniProt P04626); experiment: as above; details: 18-24 h, at 10 µM, stronger effect = lower value
# [4] = reduced viability of SK-BR-3 breast cancer cells – cell-based, 24 h, human, pilot screen (AID 572;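 active = viability at or below 10% of carrier control in both of two separate runs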;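 also: compound exposure lasted between 18 and 24 h rather than exactly 24 h; 100% = carrier-treated control wells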); details: SK-BR-3 viability, CellTiter-Glo luminescence, at 10 µM, stronger effect = lower value
# [5] = HUVEC growth inhibition – cell-based, human, primary screen (AID 575;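 active = viability at or below 30% in both replicate assays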;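 also: 100% = median of untreated cell wells with 0.1% DMSO on each plate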); details: HUVEC proliferation, CellTiter-Glo luminescence, 72 h; at 10 µM; stronger effect = lower value
# Method in brief: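 system = HUVEC primary cells | amount = 1250 cells/well | buffer or medium = supplemented EBM, 2% fetal bovine serum | dosing = single-point 10 µM, DMSO 0.1% final | times = 72 h compound incubation | detection = CTG luminescence | read-out = % viability relative to median vehicle-well signal on each plate | control set = vehicle and MePR control wells | format = collagen-coated 384-well format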
# [6] = H69AR cell proliferation blockers – human, duplicate replicates, primary screen (AID 580;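 active = viability at or under a set limit in both replicates, limit being median viability minus 3 SD, cut at about 48% in these data, passing the limit was not always enough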;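 also: 100% = mean luminescence of untreated wells and 0% = no signal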); details: H69AR lung tumor cells viability, ATP luminescence, 72 h; at 10 µM; stronger effect = lower value
# [7] = MRP1 drug-resistance reversers in H69AR cells – cell-based, doxorubicin co-treatment, pilot screen (AID 601;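 active = viability loss from added drug above about 55%, and viability with drug at most 40%, in both replicates, limit read from the data, passing the limit was not always enough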); details: CellTiter-Glo, 72 h, at 10 µM; for differential viability (reversal): stronger effect = higher value
# [8] = H69AR cells + 2 uM doxorubicin, measured here: viability with 2 uM doxorubicin, stronger effect = lower value
# [9] = H69AR cells, compound alone cytotoxicity
# Sequence of Receptor tyrosine-protein kinase erbB-2 (Homo sapiens) (P04626 whole entry, looked up): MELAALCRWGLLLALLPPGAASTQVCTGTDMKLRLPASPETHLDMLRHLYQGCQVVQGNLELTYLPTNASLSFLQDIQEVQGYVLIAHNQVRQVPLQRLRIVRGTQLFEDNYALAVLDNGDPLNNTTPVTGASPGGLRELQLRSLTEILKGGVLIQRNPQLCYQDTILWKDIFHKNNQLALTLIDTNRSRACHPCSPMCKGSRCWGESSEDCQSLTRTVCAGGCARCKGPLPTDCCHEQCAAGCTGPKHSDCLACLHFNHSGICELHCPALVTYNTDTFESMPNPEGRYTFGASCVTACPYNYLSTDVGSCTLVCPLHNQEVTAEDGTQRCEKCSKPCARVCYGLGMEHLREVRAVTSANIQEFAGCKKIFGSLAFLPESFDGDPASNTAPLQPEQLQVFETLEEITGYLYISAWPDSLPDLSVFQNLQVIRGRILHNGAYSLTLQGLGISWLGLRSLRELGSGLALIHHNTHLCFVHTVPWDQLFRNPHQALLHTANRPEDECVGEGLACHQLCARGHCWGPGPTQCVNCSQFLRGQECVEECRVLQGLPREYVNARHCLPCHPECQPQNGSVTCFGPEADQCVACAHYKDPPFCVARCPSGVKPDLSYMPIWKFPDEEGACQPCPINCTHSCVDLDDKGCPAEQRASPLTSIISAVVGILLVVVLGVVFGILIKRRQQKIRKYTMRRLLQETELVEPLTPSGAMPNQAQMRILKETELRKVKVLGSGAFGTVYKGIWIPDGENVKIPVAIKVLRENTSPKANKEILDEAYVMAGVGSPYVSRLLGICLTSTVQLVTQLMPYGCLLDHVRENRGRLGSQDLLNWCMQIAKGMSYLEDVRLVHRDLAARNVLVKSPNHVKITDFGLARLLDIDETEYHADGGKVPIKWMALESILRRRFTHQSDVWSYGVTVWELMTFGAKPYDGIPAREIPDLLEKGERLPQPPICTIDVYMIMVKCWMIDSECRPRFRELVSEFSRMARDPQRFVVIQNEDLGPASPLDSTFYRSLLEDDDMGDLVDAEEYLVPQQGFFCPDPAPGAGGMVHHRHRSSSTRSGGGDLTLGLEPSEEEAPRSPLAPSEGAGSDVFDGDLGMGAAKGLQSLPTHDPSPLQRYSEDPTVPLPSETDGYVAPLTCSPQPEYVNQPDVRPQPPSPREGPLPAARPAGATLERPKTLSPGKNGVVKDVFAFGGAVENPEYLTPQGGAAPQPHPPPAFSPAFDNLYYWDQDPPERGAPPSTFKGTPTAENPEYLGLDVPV
# Sequence of Pantothenate synthetase (Mycobacterium tuberculosis (strain ATCC 25618 / H37Rv)) (P9WIL5 whole entry, looked up): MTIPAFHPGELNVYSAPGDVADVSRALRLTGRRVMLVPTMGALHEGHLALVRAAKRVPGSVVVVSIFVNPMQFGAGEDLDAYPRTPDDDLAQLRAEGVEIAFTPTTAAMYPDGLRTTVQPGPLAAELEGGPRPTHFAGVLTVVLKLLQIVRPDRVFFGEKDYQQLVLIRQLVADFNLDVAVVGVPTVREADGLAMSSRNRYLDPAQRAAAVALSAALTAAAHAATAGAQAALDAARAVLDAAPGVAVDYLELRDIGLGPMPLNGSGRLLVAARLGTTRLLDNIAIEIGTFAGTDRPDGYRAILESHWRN
smiles,measurement,setting,value
c1ccc(Cc2nn3c(Cn4cnc5ccccc54)nnc3s2)cc1,inhibition,[1],4% (inactive)
C[C@@]1(CO)[C@H](O)CC[C@@]2(C)[C@H]1CC[C@H]1C[C@@H]3C[C@@]12CC[C@]3(O)CO,inhibition,[1],0% (inactive)
same,viability,[2],108%
same,Her2 level,[3],81.5% (inactive)
same,viability,[4],108% (inactive)
same,viability,[5],49.2% (inactive)
same,viability,[6],80.6% (inactive)
same,differential viability (reversal),[7]; H69AR cells + 2 uM doxorubicin,-28.1% (inactive)
same,viability,[7]; [8],109%
same,viability,[7]; [9],80.6%
Nn1cc(-c2ccccc2)nc1SCC(=O)N1CCN(S(=O)(=O)c2ccccc2)CC1,inhibition,[1],0% (inactive)
CCCCc1ccc(NC(=O)C2CCCO2)cc1 (stereo not given),inhibition,[1],0% (inactive)
CCC(COC(=O)c1cc(OC)c(OC)c(OC)c1)(c1ccccc1)N(C)C (stereo not given),inhibition,[1],2% (inactive)
same,viability,[2],87.5%
same,Her2 level,[3],107% (inactive)
same,viability,[4],87.5% (inactive)
same,viability,[5],104% (inactive)
same,viability,[6],87.6% (inactive)
same,differential viability (reversal),[7]; H69AR cells + 2 uM doxorubicin,11.9% (inactive)
same,viability,[7]; [8],75.7%
same,viability,[7]; [9],87.6%
O=C(OCC(=O)c1ccc[nH]1)c1ccc(S(=O)(=O)N2CCCCC2)cc1,inhibition,[1],1% (inactive)
C[N+]1(C)[C@@H]2CC[C@H]1CC(OC(=O)C(CO)c1ccccc1)C2 (stereo not given in full),inhibition,[1],6% (inactive) and 13% (inactive)
same,viability,[2],97.5% and 140%
same,Her2 level,[3],100% (inactive) and 106% (inactive)
same,viability,[4],97.5% (inactive) and 140% (inactive)
same,viability,[5],103% (inactive) and 106% (inactive)
same,viability,[6],100% (inactive) and 112% (inactive)
same,differential viability (reversal),[7]; H69AR cells + 2 uM doxorubicin,4.59% (inactive) and 7.77% (inactive)
same,viability,[7]; [8],95.6% and 104%
same,viability,[7]; [9],100% and 112%
CC(C)N(CCC(C(N)=O)(c1ccccc1)c1ccccn1)C(C)C (stereo not given),inhibition,[1],0% (inactive)
same,viability,[2],85%
same,Her2 level,[3],114% (inactive)
same,viability,[4],85% (inactive)
same,viability,[5],121% (inactive)
same,viability,[6],91.8% (inactive)
same,differential viability (reversal),[7]; H69AR cells + 2 uM doxorubicin,-15.8% (inactive)
same,viability,[7]; [8],108%
same,viability,[7]; [9],91.8%
C[N+]1(C)CCc2cc3c(cc2[C@H]1[C@@H]1OC(=O)c2c1ccc1c2OCO1)OCO3,inhibition,[1],0% (inactive)
same,viability,[2],89.5%
same,Her2 level,[3],102% (inactive)
same,viability,[4],89.5% (inactive)
same,viability,[5],87.1% (inactive)
same,viability,[6],113% (inactive)
same,differential viability (reversal),[7]; H69AR cells + 2 uM doxorubicin,7.33% (inactive)
same,viability,[7]; [8],105%
same,viability,[7]; [9],113%
COc1ccc(Br)cc1S(=O)(=O)N1CCOCC1,inhibition,[1],0% (inactive)
Cn1c2c(c(=O)n(C)c1=O)CN(CCCN1CCOCC1)CN2,inhibition,[1],0% (inactive)
O=C(Nc1ccc2snnc2c1)N1CCN(c2ccccc2)CC1,inhibition,[1],0% (inactive)
O=C(Nc1cnccn1)c1cccs1,inhibition,[1],0% (inactive)
COc1ccc(C(=O)N2CCCC2=O)cc1,inhibition,[1],10% (inactive)
same,viability,[2],110%
same,Her2 level,[3],94.5% (inactive)
same,viability,[4],110% (inactive)
same,viability,[5],119% (inactive)
same,viability,[6],103% (inactive)
same,differential viability (reversal),[7]; H69AR cells + 2 uM doxorubicin,13.5% (inactive)
same,viability,[7]; [8],89.1%
same,viability,[7]; [9],103%
Cc1csc(SCC(=O)NC(=O)NCc2ccccc2)n1,inhibition,[1],9% (inactive)
O=C(CNc1ccc(Oc2ccccc2)cc1)N1CCOCC1,inhibition,[1],0% (inactive)
CCOC(=O)c1sc(NC(=O)CNC(=O)Cn2cnc3sc(C)c(C)c3c2=O)nc1C,inhibition,[1],0% (inactive)
CCC(C)NC(=O)c1ccccc1NC(=O)C(C)N(c1ccccc1)S(C)(=O)=O (stereo not given),inhibition,[1],0% (inactive)
COc1ccc(OC)c([C@@H](O)[C@H](C)NC(C)(C)C)c1,inhibition,[1],6% (inactive)
same,viability,[2],100%
same,Her2 level,[3],120% (inactive)
same,viability,[4],100% (inactive)
same,viability,[5],92.3% (inactive)
same,viability,[6],97.5% (inactive)
same,differential viability (reversal),[7]; H69AR cells + 2 uM doxorubicin,-0.98% (inactive)
same,viability,[7]; [8],98.5%
same,viability,[7]; [9],97.5%
